In ChEMBL document CHEMBL1921733, “III. Identification of novel CXCR3 chemokine receptor antagonists with a pyrazinyl-piperazinyl-piperidine scaffold” (Bioorg Med Chem Lett, 2011) one finds AUC, IC50 and inhibition data, which are given here for 40 molecules.

A short description of data set [1]: AUC in rat at 10 mg/kg, po after 6 hrs. To be noted: in vivo.
Data set [2] has as its target T1, C-X-C chemokine receptor type 3 (Homo sapiens, UniProt P49682).
T1 sequence (P49682 whole entry): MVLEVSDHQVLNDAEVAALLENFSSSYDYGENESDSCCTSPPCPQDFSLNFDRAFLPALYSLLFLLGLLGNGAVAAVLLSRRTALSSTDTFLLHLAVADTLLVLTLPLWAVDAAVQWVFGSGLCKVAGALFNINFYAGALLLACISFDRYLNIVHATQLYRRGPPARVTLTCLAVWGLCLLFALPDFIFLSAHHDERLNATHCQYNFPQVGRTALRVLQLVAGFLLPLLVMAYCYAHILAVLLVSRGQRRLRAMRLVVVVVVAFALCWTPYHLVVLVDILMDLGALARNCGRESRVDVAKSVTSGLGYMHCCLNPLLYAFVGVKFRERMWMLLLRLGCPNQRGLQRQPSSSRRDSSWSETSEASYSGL
The data set is described as follows: Displacement of [125I]CXCL10 from human CXCR3 expressed in mouse BA/F3 cells. The data set is classed as cell-based, BaF3. An outline of the steps: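 Radioligand displacement of 125I-labelled human CXCL10 from recombinant Ba/F3 cells expressing human CXCR3.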

A further data set has as its target hERG (KCNH2) (Homo sapiens, UniProt Q12809). The data set is described as follows: Inhibition of human ERG at 10 uM by rubidium efflux assay. In outline: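 hERG K+ channel block measured by rubidium efflux with test compound at 10 μM, reported as % inhibition.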

hERG (KCNH2), sequence (Q12809 whole entry): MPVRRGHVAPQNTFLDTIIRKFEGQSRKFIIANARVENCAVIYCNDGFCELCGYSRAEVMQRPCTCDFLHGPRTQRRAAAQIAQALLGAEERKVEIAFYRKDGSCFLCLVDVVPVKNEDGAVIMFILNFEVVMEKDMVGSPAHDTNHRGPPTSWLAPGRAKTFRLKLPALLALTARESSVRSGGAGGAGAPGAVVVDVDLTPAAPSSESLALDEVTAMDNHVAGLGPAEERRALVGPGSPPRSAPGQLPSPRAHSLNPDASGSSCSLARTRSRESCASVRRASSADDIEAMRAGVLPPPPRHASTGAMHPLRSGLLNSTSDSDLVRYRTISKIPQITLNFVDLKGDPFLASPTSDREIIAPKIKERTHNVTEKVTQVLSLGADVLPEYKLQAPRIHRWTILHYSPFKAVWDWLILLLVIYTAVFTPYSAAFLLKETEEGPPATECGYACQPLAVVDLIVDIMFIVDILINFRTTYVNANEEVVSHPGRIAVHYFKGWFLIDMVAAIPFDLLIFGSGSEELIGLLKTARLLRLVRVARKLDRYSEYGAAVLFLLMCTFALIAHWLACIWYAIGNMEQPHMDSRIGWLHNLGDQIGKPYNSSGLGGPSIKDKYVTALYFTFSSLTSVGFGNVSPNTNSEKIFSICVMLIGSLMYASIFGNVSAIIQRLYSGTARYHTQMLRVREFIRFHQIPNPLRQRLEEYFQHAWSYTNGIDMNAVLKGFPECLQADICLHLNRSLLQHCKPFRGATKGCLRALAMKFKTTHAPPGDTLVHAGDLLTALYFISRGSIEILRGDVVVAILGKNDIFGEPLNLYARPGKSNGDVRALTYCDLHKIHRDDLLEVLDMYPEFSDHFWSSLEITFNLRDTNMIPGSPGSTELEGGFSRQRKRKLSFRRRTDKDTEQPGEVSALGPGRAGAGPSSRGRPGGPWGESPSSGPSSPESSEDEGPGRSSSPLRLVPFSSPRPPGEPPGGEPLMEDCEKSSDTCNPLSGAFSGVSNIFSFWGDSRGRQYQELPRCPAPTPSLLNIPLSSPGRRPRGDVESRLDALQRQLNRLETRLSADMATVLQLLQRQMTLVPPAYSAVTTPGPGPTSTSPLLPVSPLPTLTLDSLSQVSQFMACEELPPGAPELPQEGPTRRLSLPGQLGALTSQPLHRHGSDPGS

Turning to `CC[C@H]1CN(c2nc(N)c(C(N)=O)nc2Cl)CCN1C1CCN(Cc2ccc(Cl)cc2)CC1`, the area under the curve (AUC) at 6 h in data set [1] came to 5.1 µM·h.

The molecule `CC[C@H]1CN(c2nc(N)c(C(N)=O)nc2Cl)CCN1C1CCN(Cc2ccc(OC(F)(F)F)cc2)CC1` came in with an IC50 in data set [2] of 3.7 nM.

In data set [2], `CC[C@H]1CN(c2nc(N)c(C(N)=O)nc2Cl)CCN1C1CCN(Cc2ccc(C#N)cc2)CC1` yielded a 50% inhibitory concentration (IC50) of 8.5 nM.

In turn, `CC[C@H]1CN(c2nc(N)c(C(N)=O)nc2Cl)CCN1C1CCN(C(CO)c2ccc(Cl)cc2)CC1` (some centres undefined) showed an IC50 in data set [2] of 1.9 nM.

Regarding `CC[C@H]1CN(c2nc(N)c(C(N)=O)nc2Cl)CCN1C1CCN(C(=O)c2ccc(Cl)cc2)CC1`, the concentration for half-maximal inhibition (IC50) in data set [2] is 76 nM.

Consider `CC[C@H]1CN(c2nc(N)c(C(=O)NC)nc2Cl)CCN1C1CCN(Cc2ccc(Cl)cc2)CC1`, for which the IC50 in data set [2] is 0.3 nM.

As for `CC[C@H]1CN(c2nc(N)c(C(=O)NCC(F)(F)F)nc2Cl)CCN1C1CCN(Cc2ccc(Cl)cc2)CC1`, the concentration for half-maximal inhibition (IC50) in data set [2] amounted to 0.8 nM.

With `CC[C@H]1CN(c2nc(N)c(C(=O)NCCO)nc2Cl)CCN1C1CCN(Cc2ccc(Cl)cc2)CC1`, the IC50 in data set [2] is 0.4 nM.

In data set [2], `CC[C@H]1CN(c2nc(N)c(C(=O)NCC(C)O)nc2Cl)CCN1C1CCN(Cc2ccc(Cl)cc2)CC1` (some centres undefined) came in with a half-maximal inhibitory concentration (IC50) of 0.3 nM.

Take `CC[C@H]1CN(c2nc(N)c(C(=O)NCC(C)(C)O)nc2Cl)CCN1C1CCN(Cc2ccc(Cl)cc2)CC1`: the 50% inhibitory concentration (IC50) in data set [2] was found to be 8.4 nM.

In the case of `CC[C@H]1CN(c2nc(N)c(C(=O)NCCNS(=O)(=O)C(F)(F)F)nc2Cl)CCN1C1CCN(Cc2ccc(Cl)cc2)CC1`, the IC50 in data set [2] came to 0.9 nM.

For the molecule `CC[C@H]1CN(c2nc(N)c(C(=O)NCCNS(N)(=O)=O)nc2Cl)CCN1C1CCN(Cc2ccc(Cl)cc2)CC1`, the half-maximal inhibitory concentration (IC50) in data set [2] was 1.9 nM.

As for `CC[C@H]1CN(c2nc(N)c(C(=O)NCCS(C)(=O)=O)nc2Cl)CCN1C1CCN(Cc2ccc(Cl)cc2)CC1`, in data set [2], the 50% inhibitory concentration (IC50) amounted to 6.4 nM.

For `CC[C@H]1CN(c2nc(N)c(C(=O)N[C@@H]3CCOC3=O)nc2Cl)CCN1C1CCN(Cc2ccc(Cl)cc2)CC1`, in data set [2], the 50% inhibitory concentration (IC50) is 1.5 nM.

As for `CC[C@H]1CN(c2nc(N)c(C(=O)NCCNS(N)(=O)=O)nc2Cl)CCN1C1CCN(Cc2ccc(F)c(F)c2)CC1`, the inhibition at 10 µM on hERG (KCNH2) was determined as 4%. Besides, the half-inhibitory concentration (IC50) in data set [2] was 9 nM.

Regarding `CC[C@H]1CN(c2nc(N)c(C(=O)NCCNS(C)(=O)=O)nc2Cl)CCN1C1CCN(Cc2ccc(Cl)cc2)CC1`, at hERG (KCNH2), the inhibition at 10 µM turned out to be 39%. In data set [2], the 50% inhibitory concentration (IC50) amounted to 4.4 nM.

On to `CC[C@H]1CN(c2nc(N)c(C(N)=O)nc2Cl)CCN1C1CCN(Cc2ccc(Cl)cc2[C@H](O)C(N)=O)CC1`, for which testing at 10 µM at hERG (KCNH2) gave an inhibition of 14%. Further, the IC50 in data set [2] is 4.1 nM.

The molecule `CC[C@H]1CN(c2nc(N)c(C(=O)NCCO)nc2Cl)CCN1C1CCN(C(=O)c2ccc(Cl)nc2N)CC1` had an inhibition at 10 µM against hERG (KCNH2) of 17%. In data set [2], this molecule yielded a half-inhibitory concentration (IC50) of 3.4 nM. This molecule also had an area under the curve (AUC) at 6 h in data set [1] of 5.9 µM·h.

`CC[C@H]1CN(c2ncc(C(N)=O)nc2Cl)CCN1C1CCN(C(=O)c2ccc(Cl)nc2N)CC1` came in with an inhibition at 10 µM on hERG (KCNH2) of 7%. For the same molecule, the IC50 in data set [2] was found to be 2.5 nM.

`CC[C@H]1CN(c2ncc(C(=O)NC(C)(C)C)nc2Cl)CCN1C1CCN(C(=O)c2ccc(Cl)nc2N)CC1` had an inhibition at 10 µM at hERG (KCNH2) of 13%. The same molecule displayed an IC50 in data set [2] of 1.5 nM.

In the case of `CC[C@H]1CN(c2ncc(C(=O)NC3CC3)nc2Cl)CCN1C1CCN(C(=O)c2ccc(Cl)nc2N)CC1`, the inhibition at 10 µM against hERG (KCNH2) amounted to 19%. Further, the 50% inhibitory concentration (IC50) in data set [2] is 1.2 nM.

On to `CC[C@H]1CN(c2ncc(C(=O)NC(C)C)nc2Cl)CCN1C1CCN(C(=O)c2ccc(Cl)nc2N)CC1`, for which the inhibition at 10 µM against hERG (KCNH2) is 56%. Besides, the IC50 in data set [2] worked out at 0.9 nM.

At hERG (KCNH2), `CC[C@H]1CN(c2ncc(C(=O)NCCO)nc2Cl)CCN1C1CCN(C(=O)c2ccc(Cl)nc2N)CC1` returned an inhibition at 10 µM of 11%. The IC50 in data set [2] was 2.9 nM.

On to `CC[C@H]1CN(c2ncc(C(=O)NC[C@@H](C)O)nc2Cl)CCN1C1CCN(C(=O)c2ccc(Cl)nc2N)CC1`, for which 10 µM produced 17% inhibition on hERG (KCNH2). For the same molecule, the 50% inhibitory concentration (IC50) in data set [2] was determined as 2.9 nM.

`CC[C@H]1CN(c2ncc(C(N)=O)nc2C(F)(F)F)CCN1C1CCN(C(=O)c2ccc(Cl)nc2N)CC1` displayed an inhibition at 10 µM at hERG (KCNH2) of 0%. Also, in data set [2], the IC50 amounted to 1.9 nM. Moreover, in data set [1], the AUC at 6 h was found to be 15.3 µM·h.

At hERG (KCNH2), `CC[C@H]1CN(c2ncc(C(=O)NC)nc2C(F)(F)F)CCN1C1CCN(C(=O)c2ccc(Cl)nc2N)CC1` yielded an inhibition at 10 µM of 0%. This molecule also gave an IC50 in data set [2] of 1.5 nM. This molecule gave an AUC at 6 h in data set [1] of 6.4 µM·h.

In the case of `CC[C@H]1CN(c2ncc(C(=O)NC3CC3)nc2C(F)(F)F)CCN1C1CCN(C(=O)c2ccc(Cl)nc2N)CC1`, 10 µM produced 53% inhibition against hERG (KCNH2). The half-inhibitory concentration (IC50) in data set [2] worked out at 1.8 nM. The molecule also gave an AUC at 6 h in data set [1] of 3.6 µM·h.

`CC[C@H]1CN(c2ncc(C(N)=O)nc2C)CCN1C1CCN(C(=O)c2ccc(Cl)nc2N)CC1` had an inhibition at 10 µM against hERG (KCNH2) of 0%. The molecule further yielded an IC50 in data set [2] of 4 nM. In data set [1], this molecule yielded an AUC at 6 h of 30.2 µM·h.

The molecule `CC[C@H]1CN(c2ncc(C(=O)NC)nc2C)CCN1C1CCN(C(=O)c2ccc(Cl)nc2N)CC1` gave an inhibition at 10 µM at hERG (KCNH2) of 5%. Moreover, the IC50 in data set [2] was 2.4 nM. The exposure (AUC) at 6 h in data set [1] is 12.1 µM·h.

For `CC[C@H]1CN(c2ncc(C(=O)NC3CC3)nc2C)CCN1C1CCN(C(=O)c2ccc(Cl)nc2N)CC1`, at hERG (KCNH2), 10 µM produced 16% inhibition. The same molecule showed an IC50 in data set [2] of 1.9 nM. Moreover, the area under the curve (AUC) at 6 h in data set [1] worked out at 22 µM·h.

As to `CC[C@H]1CN(c2ncc(C(N)=O)nc2C)CCN1C1CCN(C(=O)c2ccc(Cl)cc2)CC1`, at hERG (KCNH2), 10 µM produced 6% inhibition. In data set [2], this molecule registered an IC50 of 18 nM.

With `CC[C@H]1CN(c2ncc(C(=O)NC)nc2C)CCN1C1CCN(C(=O)c2ccc(Cl)cc2)CC1`, at hERG (KCNH2), at 10 µM the inhibition was 41%. The molecule further gave an IC50 in data set [2] of 3.6 nM.

In the case of `CCNC(=O)c1cnc(N2CCN(C3CCN(C(=O)c4ccc(Cl)cc4)CC3)[C@@H](CC)C2)c(C)n1`, the inhibition at 10 µM against hERG (KCNH2) worked out at 44%. For the same molecule, in data set [2], the IC50 is 2 nM. Besides, in data set [1], the exposure (AUC) at 6 h was 2.9 µM·h.

Turning to `CC[C@H]1CN(c2ncc(C(=O)NC3CC3)nc2C)CCN1C1CCN(C(=O)c2ccc(Cl)cc2)CC1`, the inhibition at 10 µM at hERG (KCNH2) was determined as 74%. Also, the concentration for half-maximal inhibition (IC50) in data set [2] is 1.1 nM. For the same molecule, the AUC at 6 h in data set [1] came to 8.4 µM·h.

Consider `CC[C@H]1CN(c2ncc(C(N)=O)nc2C)[C@H](C)CN1C1CCN(C(=O)c2ccc(Cl)cc2)CC1`, for which the inhibition at 10 µM on hERG (KCNH2) came to 9%. The half-inhibitory concentration (IC50) in data set [2] worked out at 5.4 nM.

`CC[C@@H]1CN(C2CCN(C(=O)c3ccc(Cl)cc3)CC2)[C@@H](CC)CN1c1ncc(C(N)=O)nc1C` displayed an inhibition at 10 µM against hERG (KCNH2) of 13%. Moreover, the IC50 in data set [2] was determined as 235 nM.

In data set [2], `CC[C@H]1CN(c2ncc(C(N)=O)nc2C)[C@@H](C)CN1C1CCN(C(=O)c2ccc(Cl)cc2)CC1` gave an IC50 of over 1000 nM.

On hERG (KCNH2), `CC[C@H]1CN(c2ncc(C(=O)NC)nc2C)[C@H](C)CN1C1CCN(C(=O)c2ccc(Cl)cc2)CC1` returned an inhibition at 10 µM of 30%. This molecule registered an IC50 in data set [2] of 4.2 nM.

In turn, `CC[C@H]1CN(c2ncc(C(=O)NC3CC3)nc2C)[C@H](C)CN1C1CCN(C(=O)c2ccc(Cl)cc2)CC1` showed an inhibition at 10 µM on hERG (KCNH2) of 7%. In data set [2], this molecule returned a half-maximal inhibitory concentration (IC50) of 1.3 nM. In data set [1], this molecule gave an AUC at 6 h of 9.8 µM·h.

For the molecule `CCNC(=O)c1cnc(N2CCN(C3CCN(Cc4ccc(Cl)cc4)CC3)[C@@H](CC)C2)c(Cl)c1`, the AUC at 6 h in data set [1] was found to be 0.4 µM·h.
